The list is not random: actives were taken first. Their share in the collection is about 3.2%.
14-3-3 Bad PPI: inhibitors of 14-3-3 zeta/Bad binding, primary screen, biochemical, TR-FRET, bovine 14-3-3 zeta; TR-FRET 14-3-3zeta/Dy647-pBad peptide displacement, 1 h; hit rate 0.71% among 220,000; AID 781, 2007; inhibition, % at 21.7 µM; 14-3-3 protein zeta/delta (Bos taurus), P63103;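 active means inhibition above about 70%, limit read from the data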;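 further: 0% = full 14-3-3 plus peptide FRET controls and 100% = background without 14-3-3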
Mcl1-Noxa inh: Mcl-1/Noxa binding inhibitors, primary screen, biochemical, TR-FRET, 1536-well; Induced myeloid leukemia cell differentiation protein Mcl-1 (Homo sapiens), Q07820; TR-FRET Mcl-1/Noxa peptide binding, 2 h; inhibition, % at 21.7 µM; hit rate 1.5% among 220,000;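 active means compounds that cut the protein-peptide binding signal by more than 50% relative to plate controls in a single-dose test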;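 further: His-tagged Mcl-1 with rhodamine Noxa BH3 peptide and terbium anti-His antibody; 0% = Mcl-1 plus Noxa peptide wells and 100% = peptide-only wells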
Mcl1-Bid inh: Mcl-1/Bid binding inhibitors, primary screen, biochemical, TR-FRET, 1536-well; TR-FRET Mcl-1/Bid-Dy647 peptide binding; inhibition, % at 21.7 µM; hit rate 0.97% among 220,000;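 active means compounds that cut the binding signal by more than half at the single screening dose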;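 further: His-tagged Mcl-1 with europium anti-His antibody binding Bid BH3 peptide; 0% = Mcl-1 plus peptide wells and 100% = peptide-only wells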
Biofilm kill mix: clotrimazole potentiators killing C. albicans biofilm, primary screen, 4-compound mixtures. AID 1242, 2008. inhibition, % at 7.6 µM. C. albicans biofilm persisters + clotrimazole, fluorescence viability; primary screen in compound mixtures of four per well. hit rate 0.02% among 120,000;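 active means inhibition above 30.3% in the primary screen of four-compound pools, then above 30% when the compound was retested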;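 further: compounds exposed to preformed 24 h biofilms for 48 h; 0% = untreated biofilm control and 100% = clotrimazole plus chlorhexidine kill blank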
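System: C. albicans CAF4-2 wild-type biofilms; Medium: RPMI/MOPS medium, pH 7.0; Reagent: Clotrimazole, 50 µg/mL; Times: biofilm formation 24 h, compound exposure 48 h, 37 °C; Detection: 2-h Alamar Blue fluorescence, 535/590 nm excitation/emission; Evaluation: percent inhibition of biofilm viability.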
Mcl-1 Bim block: inhibitors of Bim peptide binding to Mcl-1, primary screen, biochemical, bead-based flow cytometry, multiplex; Bim peptide-Mcl-1 binding; AID 1009, 2008; inhibition, % at 10 µM; hit rate 0.1% among 190,000; in the data active means inhibition above about 40%;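 further: 0% = no compound tracer wells and 100% = peptide blocker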
Hck Nef HTS: inhibitors of Nef-activated human Hck kinase, primary screen, biochemical, Z-Lyte FRET, 384-well, Hck-YEEI. Tyrosine-protein kinase HCK (Homo sapiens), P08631. Recombinant Hck-YEEI plus Nef, Z-Lyte FRET kinase assay. inhibition, % at 20 µM. hit rate 0.68% among 220,000. AID 463187, 2010;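 active means Hck-Nef kinase inhibition above about 50%, limit read from the data; inactive means inhibition below that limit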;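 further: 0% = DMSO with Hck plus Nef and 100% = Hck alone without Nef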
Target sequence (P08631 whole entry, looked up): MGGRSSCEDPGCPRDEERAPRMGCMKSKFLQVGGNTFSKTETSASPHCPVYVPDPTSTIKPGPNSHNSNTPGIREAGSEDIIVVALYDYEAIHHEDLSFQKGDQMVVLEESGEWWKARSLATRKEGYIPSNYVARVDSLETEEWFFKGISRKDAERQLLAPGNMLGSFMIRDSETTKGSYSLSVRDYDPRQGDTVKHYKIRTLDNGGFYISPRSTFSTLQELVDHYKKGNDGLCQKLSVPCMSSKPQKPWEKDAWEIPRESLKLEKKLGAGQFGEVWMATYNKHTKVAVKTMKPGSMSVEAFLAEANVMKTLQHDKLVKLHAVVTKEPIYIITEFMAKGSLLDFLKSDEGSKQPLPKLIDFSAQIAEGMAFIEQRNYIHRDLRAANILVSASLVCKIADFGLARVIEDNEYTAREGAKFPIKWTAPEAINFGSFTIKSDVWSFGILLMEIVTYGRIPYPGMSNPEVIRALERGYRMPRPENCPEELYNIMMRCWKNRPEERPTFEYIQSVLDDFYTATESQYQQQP
* = called active by the depositor.

Screening COc1ccc(-c2nnc(Nc3nc4c(OC)cccc4s3)o2)cc1 returned 14-3-3 Bad PPI 59, Mcl1-Noxa inh 57*, Mcl1-Bid inh 56*, Mcl-1 Bim block -3 and Hck Nef HTS 0.
O=C(Cc1ccccc1)Nc1scc(-c2ccccc2)c1C(=O)N1CCOCC1 was read as 14-3-3 Bad PPI -5, Mcl1-Noxa inh 20, Mcl1-Bid inh 86*, Mcl-1 Bim block 0 and Hck Nef HTS -24.
For CCOC(=O)/C(N=Nc1sc(C(=O)OCC)c(C)c1C(=O)OCC)=C(\C)O the results were 14-3-3 Bad PPI 1, Mcl1-Noxa inh 13, Mcl1-Bid inh -15, Biofilm kill mix 16, Mcl-1 Bim block 1 and Hck Nef HTS 0.
Screening Clc1cccc(Cl)c1CON/C=N/c1ncnc2sccc12 returned 14-3-3 Bad PPI 7, Mcl1-Noxa inh 2, Mcl1-Bid inh 87*, Mcl-1 Bim block -3 and Hck Nef HTS 1.
`Cc1cc(C)cc(N(CC(=O)NCc2cccnc2)S(C)(=O)=O)c1` gave 14-3-3 Bad PPI -9, Mcl1-Noxa inh 0, Mcl1-Bid inh -18, Mcl-1 Bim block 1 and Hck Nef HTS 1.
`O=[N+]([O-])c1cc([N+](=O)[O-])c2c(=Nc3ccccc3)n(-c3ccccc3)n(O)c2c1` gave 14-3-3 Bad PPI -3, Mcl1-Noxa inh 62*, Mcl1-Bid inh -28, Biofilm kill mix 10, Mcl-1 Bim block 11 and Hck Nef HTS 11.
CC(C)(C)C1CCC(OCC(O)CN2CCN(c3ccccc3)CC2)CC1 (stereo not drawn) was read as 14-3-3 Bad PPI 75*, Mcl1-Noxa inh 7, Mcl1-Bid inh -15, Mcl-1 Bim block -3 and Hck Nef HTS 0.
Screening CCS(=O)(=O)N1CCN(c2ccc(C(=O)NC3C4CC5CC(C4)CC3C5)cc2[N+](=O)[O-])CC1 (stereo not drawn) returned 14-3-3 Bad PPI 3, Mcl1-Noxa inh 1, Mcl1-Bid inh 55*, Biofilm kill mix 21, Mcl-1 Bim block -1 and Hck Nef HTS 1.
O=C(CN1CCC(NC(=O)c2cccc(F)c2)CC1)NCc1ccccc1F was read as 14-3-3 Bad PPI -4, Mcl1-Noxa inh 10, Mcl1-Bid inh 9, Mcl-1 Bim block -4 and Hck Nef HTS 5.
Screening CN(C)C(=O)CSc1nnc(Cc2ccccc2)n1CC1CCCO1 (stereo not drawn) returned 14-3-3 Bad PPI -3, Mcl1-Noxa inh 3, Mcl1-Bid inh -2, Biofilm kill mix -5, Mcl-1 Bim block 0 and Hck Nef HTS 14.
For COc1ccc(N2Nc3n[nH]c(N)c3N2)cc1 the results were 14-3-3 Bad PPI 16, Mcl1-Noxa inh 56*, Mcl1-Bid inh -6, Biofilm kill mix 24, Mcl-1 Bim block 2 and Hck Nef HTS 11.
`COc1ccc(-c2nn(CCC(=O)O)cc2/C=C2\SC(N)=NC2=O)cc1` gave 14-3-3 Bad PPI -14, Mcl1-Noxa inh 67*, Mcl1-Bid inh -35, Biofilm kill mix 21, Mcl-1 Bim block -2 and Hck Nef HTS 2.
`CCOc1ccc(/C=N/NC2=NCCCCC2)cc1` gave 14-3-3 Bad PPI -8, Mcl1-Noxa inh 2, Mcl1-Bid inh 1, Biofilm kill mix 14, Mcl-1 Bim block 0 and Hck Nef HTS 20.
`N=c1c(C(=O)NCc2ccccc2)cc2c(=O)n3ccccc3nc2n1Cc1ccco1` gave Mcl1-Noxa inh 58*, Mcl1-Bid inh -17, Mcl-1 Bim block -2 and Hck Nef HTS -21.
For CCOc1ccc(-c2csc(/C(C#N)=C\c3ccc(O)c([N+](=O)[O-])c3)n2)cc1 the results were 14-3-3 Bad PPI -8, Mcl1-Noxa inh 56*, Mcl1-Bid inh -23, Biofilm kill mix 16, Mcl-1 Bim block -3 and Hck Nef HTS 19.
For CCc1c(C)c2cc(Cl)c(O)c(CN3CCCCC3)c2oc1=O the results were Mcl1-Noxa inh 20, Mcl1-Bid inh -60, Mcl-1 Bim block 2 and Hck Nef HTS 118*.
For O=C(CSc1ncnc2nc[nH]c12)Nc1nnc(SCc2ccc(Cl)c(Cl)c2)s1 the results were 14-3-3 Bad PPI -14, Mcl1-Noxa inh 20, Mcl1-Bid inh -23, Biofilm kill mix -4, Mcl-1 Bim block 0 and Hck Nef HTS 22.
Screening CC1CCCN(C(=S)Nc2ccc3nc4n(c(=O)c3c2)CCCCC4)C1 (stereo not drawn) returned 14-3-3 Bad PPI -2, Mcl1-Noxa inh 5, Mcl1-Bid inh 97*, Biofilm kill mix 6, Mcl-1 Bim block -3 and Hck Nef HTS 7.
For CCOC(=O)C1=C(C)N(c2ccccc2)C(=O)/C1=C\c1cccs1 the results were 14-3-3 Bad PPI -5, Mcl1-Noxa inh 9, Mcl1-Bid inh -15, Biofilm kill mix 14, Mcl-1 Bim block 2 and Hck Nef HTS 0.
COc1ccc(C(=O)CSc2nnc(-c3ccco3)n2C)cc1 was read as 14-3-3 Bad PPI 10, Mcl1-Noxa inh 8, Mcl1-Bid inh 17, Mcl-1 Bim block 0 and Hck Nef HTS 0.
For O=C(/C=C/Nc1ccc(F)c(Cl)c1)c1ccco1 the results were 14-3-3 Bad PPI -2, Mcl1-Noxa inh -6, Mcl1-Bid inh -49, Mcl-1 Bim block 0 and Hck Nef HTS 7.
`CCOC(=O)C(NCCCO)c1ccccc1` (stereo not drawn) gave 14-3-3 Bad PPI 24, Mcl1-Noxa inh 3, Mcl1-Bid inh 3, Mcl-1 Bim block -1 and Hck Nef HTS 2.
Screening Cc1ccccc1Cc1ccc(Cl)nn1 returned 14-3-3 Bad PPI 2, Mcl1-Noxa inh 3, Mcl1-Bid inh -24, Biofilm kill mix 15, Mcl-1 Bim block -1 and Hck Nef HTS -4.
`COc1cccc(N/N=C/c2cccc(Br)c2O)c1` gave 14-3-3 Bad PPI -3, Mcl1-Noxa inh -10, Mcl1-Bid inh -75, Biofilm kill mix 17 and Hck Nef HTS 19.
For COc1ccc(CCNC(=O)c2cc(-c3ccccn3)nc3c(Cl)cccc23)cc1OC the results were 14-3-3 Bad PPI -10, Mcl1-Noxa inh 8, Mcl1-Bid inh -25, Biofilm kill mix -4, Mcl-1 Bim block 88* and Hck Nef HTS 24.
CCC(=O)Nc1c(S(=O)(=O)c2ccc(C)cc2)c2nc3ccccc3nc2n1C(C)c1ccccc1 (stereo not drawn) was read as 14-3-3 Bad PPI -1, Mcl1-Noxa inh 23, Mcl1-Bid inh 35, Biofilm kill mix 6, Mcl-1 Bim block -4 and Hck Nef HTS 12.
Screening CCOc1cc(N2CCOCC2)c(OCC)cc1NC(=O)CSc1ncn[nH]1 returned 14-3-3 Bad PPI 9, Mcl1-Noxa inh 12, Mcl1-Bid inh -32, Biofilm kill mix 0, Mcl-1 Bim block -2 and Hck Nef HTS 3.

Screens as filed in PubChem BioAssay.
